Experimental data collected from several papers.
Lines come from different studies, so protocols differ.
Cell line: HCT-116
Effect on: cell growth or viability

`C=CCN1C(=O)C(=Nc2cccc(C)c2)c2ccccc21` has an IC50 of greater than 100 µM (MTT; 48 h).
With `COc1cccc2c1C(=O)c1c(O)c3c(c(O)c1C2=O)C[C@@](O)(C(=O)CO)C[C@@H]3O[C@H]1C[C@H](N)[C@H](O)[C@H](C)O1` the IC50 was 10.5 µM (MTT; 24 h).
`CC(C)c1cccc(C(C)C)c1N=C1C(=O)Nc2ccccc21` gave an IC50 of 4.65 µM (MTT; 48 h).
For `FC(F)(F)c1cc(OCc2cc(-c3ccccn3)no2)c2ccccc2n1`, the IC50 was greater than 100 µM (MTS; 72 h).
The IC50 of `O=C1C(=Nc2ccc(Cl)cc2)c2ccccc2N1Cc1cccc(Cl)c1` is reported as 7.71 µM (MTT; 48 h).
For `O=c1cc(OCc2cc(-c3ccc(Cl)cc3Cl)no2)c2ccccc2o1`, the IC50 was greater than 100 µM (MTS; 72 h).
The IC50 of `O=[N+]([O-])c1cc(Br)c(O)c(C=NNc2ccc(Cl)cc2)c1` is reported as 16.6 µM (MTT; 24 h).
The IC50 of `Cc1nnc(-c2nn(Cc3ccc(Cl)cc3Cl)c3ccccc23)o1` is reported as 48.4 µM (48 h).
`Cc1cc(Cn2ccnc2)nn1C` has an IC50 of 241 µM (MTT; 24 h).
For `O=C(C=Cc1ccc(OCCOc2ccc(C=CC(=O)c3cccs3)cc2)cc1)c1cccs1`, the IC50 was 17.1 µM (MTT; 48 h).
`Cc1cc(C)n(Cn2ccnc2)n1` gave an IC50 of 21.3 µM (MTT; 24 h).
`COC(=O)c1ccc2c(c1)NC(=O)/C2=C(\Nc1ccc(N(C)C(=O)CN2CCN(C)CC2)cc1)c1ccccc1` gave an IC50 of 1.88 µM (MTT; 24 h).
`Cc1cc(NS(=O)(=O)c2ccc(NC(=O)/C(C#N)=C/c3ccc(N4CCOCC4)cc3)cc2)no1` has an IC50 of 67.8 µM (MTT; 48 h).
The IC50 of `O=C1CS/C(=N\c2cc(C(F)(F)F)ccc2-c2nnc(N3C(=O)CS/C3=N\c3ccc(F)cc3)s2)N1c1ccc(F)cc1` is reported as 21.2 µM (MTT).
With `COc1ccc2c(-c3ncc(-c4ccccc4)o3)nn(Cc3ccccc3)c2c1` the IC50 was 80.9 µM (48 h).
The IC50 of `c1ccc(-c2cc(CNc3cccc4cccnc34)on2)nc1` is reported as greater than 100 µM (MTS; 72 h).
With `S=C(N/N=C/c1cccc2cc3ccccc3nc12)Nc1ccccc1` the IC50 was greater than 50 µM (MTT; 48 h).
The IC50 of `c1ccc(-c2noc(-c3nn(Cc4ccncc4)c4ccccc34)n2)cc1` is reported as 47.5 µM (48 h).
`O=C1CS/C(=N\c2ccc(F)cc2O)N1c1nnc(-c2ccc(C(F)(F)F)cc2/N=C2\SCC(=O)N2c2ccc(F)cc2O)s1` gave an IC50 of 17.2 µM (MTT).
The IC50 of `O=C(C=Cc1cccs1)c1ccc(OCCCOc2ccc(C(=O)C=Cc3cccs3)cc2)cc1` is reported as 30.7 µM (MTT; 48 h).
For `Cc1ccc(CN2C(=O)C(=Nc3c(C(C)C)cccc3C(C)C)c3ccccc32)cc1`, the IC50 was 30.9 µM (MTT; 48 h).
`COc1ccc(CNC(=O)Cn2cc(COc3ncnc4[nH]cnc34)nn2)cc1` gave an IC50 of greater than 100 µM (MTT).
The IC50 of `O=C1C(=Nc2ccccc2I)c2ccccc2N1Cc1ccc([N+](=O)[O-])cc1` is reported as 1.7 µM (MTT; 48 h).
For `O=P1(C2CCCCC2)CCCCC1`, the IC50 was 13.8 µM (MTT; 72 h).
`Cc1cc(NS(=O)(=O)c2ccc(NC(=O)/C(C#N)=C/c3ccc(N4CCCC4)cc3)cc2)no1` has an IC50 of 98.6 µM (MTT; 48 h).
For `O=c1cc(OCc2cc(-c3ccc(C(F)(F)F)cc3)no2)c2ccccc2o1`, the IC50 was greater than 100 µM (MTS; 72 h).
For `Cc1cc2c(C(N)=O)cccc2n1-c1nc2c(c(NCc3ccccc3)n1)CCCN2`, the IC50 was 0.7 µM (ATP luminescence; 72 h).
The IC50 of `COc1cccc2c1C(=O)c1c(O)c3c(c(O)c1C2=O)C[C@@](O)(C(=O)CO)C[C@@H]3O[C@H]1C[C@H](N)[C@H](O)[C@H](C)O1` is reported as 0.00382 µM (96 h).
The IC50 of `FC(F)(F)c1cc(OCc2cc(-c3ccc(Cl)cc3Cl)no2)c2ccccc2n1` is reported as greater than 100 µM (MTS; 72 h).
For `COc1cc([C@@H]2c3cc4c(cc3[C@@H](O[C@@H]3O[C@@H]5CO[C@@H](C)O[C@H]5[C@H](O)[C@H]3O)[C@H]3COC(=O)[C@H]23)OCO4)cc(OC)c1O`, the IC50 was 2.4 µM (SRB; 72 h).
`O=C(CSc1nc2ccccc2s1)N/N=C/c1ccc(OCC(=O)Nc2ccc(Br)cc2)cc1` gave an IC50 of greater than 100 µM (MTS; 72 h).
`COc1cccc2c1C(=O)c1c(O)c3c(c(O)c1C2=O)C[C@@](O)(C(=O)CO)C[C@@H]3O[C@H]1C[C@H](N)[C@H](O)[C@H](C)O1` has an IC50 of 8.12 µM (LDH; 48 h).
The IC50 of `CCCNC(=S)N/N=C/c1cccc2cc3ccccc3nc12` is reported as 43.3 µM (MTT; 48 h).
The IC50 of `FC(F)(F)c1ccc(-c2nnc(-c3nn(Cc4ccc(Cl)cc4Cl)c4ccccc34)o2)cc1` is reported as 323 µM (48 h).
`CC(C)c1ccc(/C=C2\N=C(SCC(=O)O)N(c3ccccc3)C2=O)cc1` gave an IC50 of 44.3 µg/mL (MTT).
`C#CCn1c(C2CC(c3ccc(F)cc3)=NN2C(C)=O)nc2ccccc21` (stereo not shown) gave an IC50 of 6.85 µM (LDH; 48 h).
The IC50 of `O=P1(c2ccccc2)CCCCC1` is reported as greater than 100 µM (MTT; 72 h).
`Cc1cc2c(C(N)=O)cccc2n1-c1nc2c(c(OCc3ccccc3)n1)CCCN2` gave an IC50 of 3.4 µM (ATP luminescence; 72 h).
For `COc1cccc2c1C(=O)c1c(O)c3c(c(O)c1C2=O)C[C@@](O)(C(=O)CO)C[C@@H]3O[C@H]1C[C@H](N)[C@H](O)[C@H](C)O1`, the IC50 was 41.2 µM (MTT).
The IC50 of `Cc1cccc(N=C2C(=O)N(Cc3cccc(Cl)c3)c3ccccc32)c1` is reported as 7.13 µM (MTT; 48 h).
With `Cc1cc2c(C(=O)O)cccc2n1-c1nc2c(c(NCc3ccccc3)n1)CCCN2` the IC50 was 0.4 µM (ATP luminescence; 72 h).
With `c1ccc(Cc2nnc(-c3nn(Cc4ccccc4)c4ccccc34)o2)cc1` the IC50 was 15.1 µM (48 h).
`Cc1cc2c(C(N)=O)cccc2n1-c1nc2c(c(NCc3ccccc3O)n1)CCCN2` gave an IC50 of 5 µM (ATP luminescence; 72 h).
With `Fc1ccc2c(-c3nnc(Cc4ccccc4)s3)nn(Cc3ccccc3)c2c1` the IC50 was 73.9 µM (48 h).
With `COc1ccc(N(Cc2nc(-c3ccc(F)cc3)cs2)C(=O)CCCCCC(=O)NO)cc1` the IC50 was 3.2 µM (MTT; 72 h).
The IC50 of `N#Cc1ccc(-c2cc(CNc3cccc4cccnc34)on2)cc1` is reported as greater than 100 µM (MTS; 72 h).
For `O=[N+]([O-])c1ccc(NC(=S)N/N=C/c2cccc3cc4ccccc4nc23)cc1`, the IC50 was greater than 50 µM (MTT; 48 h).
The IC50 of `COc1cccc(N=C2SCC(=O)N2c2nnc(-c3ccc(C(F)(F)F)cc3N=C3SCC(=O)N3c3cccc(OC)c3)s2)c1` is reported as 71.4 µM (MTT).
`O=C(CSc1nc2ccccc2s1)N/N=C/c1ccc(OCC(=O)Nc2cccc(Cl)c2)cc1` gave an IC50 of greater than 100 µM (MTS; 72 h).
The IC50 of `O=[N+]([O-])c1cc(I)c(O)c(C=NNc2ccccc2)c1` is reported as 6.34 µM (MTT; 24 h).
With `Cc1cccc(N=C2C(=O)N(Cc3ccc(Br)cc3)c3ccccc32)c1` the IC50 was 8.21 µM (MTT; 48 h).
`O=C1CS/C(=N\c2ccccc2O)N1c1nnc(-c2ccc(C(F)(F)F)cc2/N=C2\SCC(=O)N2c2ccccc2O)s1` gave an IC50 of 40.5 µM (MTT).
The IC50 of `CCC(C(=O)N1C(=O)C(=Nc2ccc(Cl)cc2Br)c2ccccc21)c1ccccc1` (stereo not shown) is reported as 30.9 µM (MTT; 48 h).
The IC50 of `CC(C)c1ccc(/C=C2\NC(=S)N(c3ccccc3)C2=O)cc1` is reported as 63.2 µg/mL (MTT).
For `COc1cccc2c1C(=O)c1c(O)c3c(c(O)c1C2=O)C[C@@](O)(C(=O)CO)C[C@@H]3O[C@H]1C[C@H](N)[C@H](O)[C@H](C)O1`, the IC50 was 0.98 µM (ATP luminescence; 72 h).
